Measured values as given in ChEMBL document CHEMBL2010801, “Semisynthesis and antimicrobial activity of novel guttiferone-A derivatives” (Bioorg Med Chem, 2012).
Converted amounts (≈) assume the structure as drawn. The source made the active and inactive calls. The rule behind the calls is not given here.

Experiments:
Staphylococcus aureus [1] = assay: Antimicrobial activity against Staphylococcus aureus ATCC 6538 after 24 hrs by broth microdilution method; type: functional; conditions: for MIC50 / MIC: ATCC 6538, 24 h; for MIC: read-out: MIC100
Summary of the method: (§1)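 Microplate broth microdilution with a serial dilution series of compounds, using chloramphenicol as the antibacterial control. Bacterial plates were incubated at 35 °C for 24 h.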

[2] = system: Staphylococcus epidermidis; assay: Antimicrobial activity against Staphylococcus epidermidis ATCC 12228 after 24 hrs by broth microdilution method; type: functional; summary of the method: as §1
Bacillus cereus = assay: Antimicrobial activity against Bacillus cereus ATCC 11778 after 24 hrs by broth microdilution method; type: functional; conditions: ATCC 11778, 24 h; for MIC: read-out: MIC100; summary of the method: as §1
Pseudomonas aeruginosa = assay: Antimicrobial activity against Pseudomonas aeruginosa ATCC 9027 after 24 hrs by broth microdilution method; type: functional; summary of the method: as §1
Salmonella typhimurium = assay: Antimicrobial activity against Salmonella typhimurium ATCC 14028 after 24 hrs by broth microdilution method; type: functional; summary of the method: as §1
Escherichia coli = assay: Antimicrobial activity against Escherichia coli ATCC 25922 after 24 hrs by broth microdilution method; type: functional; summary of the method: as §1
Proteus mirabilis = assay: Antimicrobial activity against Proteus mirabilis ATCC 25933 after 24 hrs by broth microdilution method; type: functional; summary of the method: as §1
Candida albicans = assay: Antifungal activity against Candida albicans ATCC 09548 after 24 hrs by broth microdilution method; type: functional
Summary of the method: (§2)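 Broth microdilution in microplates with a serial dilution series of compounds. Amphotericin B served as the fungicidal control and fluconazole as the fungistatic control. Yeast plates were incubated at 37 °C for 24 h.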

Pichia kudriavzevii = assay: Antifungal activity against Candida krusei ATCC 6258 after 24 hrs by broth microdilution method; type: functional; summary of the method: as §2
Candida parapsilosis = assay: Antifungal activity against Candida parapsilosis ATCC 69548 after 24 hrs by broth microdilution method; type: functional; summary of the method: as §2
Nakaseomyces glabratus = assay: Antifungal activity against Candida glabrata ATCC 90030 after 24 hrs by broth microdilution method; type: functional; summary of the method: as §2
Candida tropicalis = assay: Antifungal activity against Candida tropicalis ATCC 750 after 24 hrs by broth microdilution method; type: functional; summary of the method: as §2
Cryptococcus neoformans = assay: Antifungal activity against Cryptococcus neoformans ATCC 90012 after 24 hrs by broth microdilution method; type: functional; summary of the method: as §2
Trichophyton tonsurans = assay: Antifungal activity against Trichophyton tonsurans after 48 hrs by broth microdilution method; type: functional
Summary of the method: (§3)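 Broth microdilution against filamentous fungi with serially diluted compounds. Amphotericin B (fungicidal) and fluconazole (fungistatic) were run as controls. Plates were incubated at 30 °C for 48 h.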

Nannizzia gypsea = assay: Antifungal activity against Microsporum gypseum after 48 hrs by broth microdilution method; type: functional; summary of the method: as §3
[3] = Cytotoxicity against human PBMC after 48 hrs by MTT assay; type: cell-based; conditions: PBMC (peripheral blood mononuclear cells)
Summary of the method: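 Normal human PBMC from healthy volunteers were isolated by Ficoll-Hypaque density gradient and seeded at 2.4 × 10⁶ cells/mL. Compounds were added at 100 to 0.06 and cells held 48 h at 37 °C, 5% CO₂. MTT was then added for 4 h, formazan dissolved in DMSO and A560 read. Untreated cells were taken as 100% viability. CC50 was obtained by linear regression.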

Staphylococcus aureus [4] = assay: Ratio of MIC100 for chloramphenicol to MIC100 of compound for Staphylococcus aureus ATCC 6538 after 24 hrs by broth microdilution method; type: functional
[5] = Salmonella enterica subsp. enterica serovar Typhimurium
[6] = Salmonella enterica, ATCC 14028, 24 h, read-out: MIC50

Structure (SMILES)	MIC50 [2]	MIC100 [2]	MIC50 (Bacillus cereus) [µM]	MIC (Bacillus cereus) [µM]	MIC100 (Pseudomonas aeruginosa)	MIC50 (Pseudomonas aeruginosa; ATCC 9027, 24 h) [µM]	MIC100 (Salmonella typhimurium; [5])	MIC50 (Salmonella typhimurium; [6]) [µM]	MIC100 (Escherichia coli)	MIC50 (Escherichia coli; ATCC 25922, 24 h) [µM]	MIC100 (Proteus mirabilis)	MIC50 (Candida albicans)	MIC100 (Candida albicans)	MIC100 (Candida parapsilosis)	MIC100 (Nakaseomyces glabratus)	MIC50 (Candida tropicalis)	MIC100 (Candida tropicalis)	MIC50 (Trichophyton tonsurans)	CC50 at 48 h [3] [µM]	MIC50 (Staphylococcus aureus [1]; read-out: MIC50) [µM]	also measured
CC(C)=CCC[C@]1(C)[C@@H](CC=C(C)C)C[C@@]2(CC=C(C)C)C(=O)C(C(=O)c3ccc(OC(=O)OC(C)(C)C)c(O)c3)=C(O)[C@]1(CC=C(C)C)C2=O	inactive	inactive	1800 (≈ 1270 µg/mL)	28.4 (≈ 20 µg/mL)	inactive	58.2 (≈ 40.9 µg/mL)	inactive	57 (≈ 40.1 µg/mL)	inactive	555 (≈ 390 µg/mL)	inactive	inactive	inactive	inactive	inactive	inactive	inactive	55 µM (≈ 38.7 µg/mL)	> 142	–	MIC50 (Staphylococcus aureus [1]): 18 µM (≈ 12.7 µg/mL); MIC50 (Proteus mirabilis): inactive; MIC50 (Pichia kudriavzevii; ATCC 6258, 24 h): 56.9 µM (≈ 40 µg/mL); MIC50 (Nakaseomyces glabratus; ATCC 90030, 24 h): 56.9 µM (≈ 40 µg/mL); MIC50 (Cryptococcus neoformans; ATCC 90012, 24 h, read-out: MIC50): 555 µM (≈ 390 µg/mL); MIC (Cryptococcus neoformans; ATCC 90012, 24 h, read-out: MIC100): 1.82 µM (≈ 1.28 µg/mL); MIC (Trichophyton tonsurans; read-out: MIC100): 1820 µM (≈ 1280 µg/mL); MIC (Nannizzia gypsea; read-out: MIC100): 28.4 µM (≈ 20 µg/mL)
CC(C)=CCC[C@]1(C)[C@@H](CC=C(C)C)C[C@@]2(CC=C(C)C)C(=O)C(C(=O)c3ccc(OS(C)(=O)=O)c(OS(C)(=O)=O)c3)=C(O)[C@]1(CC=C(C)C)C2=O	inactive	inactive	1650 (≈ 1250 µg/mL)	1.65 (≈ 1.25 µg/mL)	inactive	–	inactive	–	inactive	205 (≈ 156 µg/mL)	inactive	inactive	inactive	inactive	inactive	inactive	inactive	3290 µM (≈ 2500 µg/mL)	> 132	51 (≈ 38.7 µg/mL)	MIC (Staphylococcus aureus [1]): 3.29 µM (≈ 2.5 µg/mL); MIC50 (Pseudomonas aeruginosa): inactive; MIC50 (Salmonella typhimurium; [5]): inactive; MIC50 (Proteus mirabilis): inactive; MIC100 (Pichia kudriavzevii): inactive; MIC50 (Pichia kudriavzevii; ATCC 6258, 24 h): 52.7 µM (≈ 40 µg/mL); MIC50 (Candida parapsilosis): inactive; MIC100 (Cryptococcus neoformans): inactive; MIC50 (Cryptococcus neoformans; ATCC 90012, 24 h): 52.7 µM (≈ 40 µg/mL); MIC100 (Trichophyton tonsurans): inactive; MIC50 (Nannizzia gypsea): inactive; MIC100 (Nannizzia gypsea): inactive; Ratio (Staphylococcus aureus [4]): 3.66
CC(C)=CCC[C@]1(C)[C@@H](CC=C(C)C)C[C@@]2(CC=C(C)C)C(=O)C(C(=O)c3ccc(OC(=O)c4ccc(Cl)cc4)c(OC(=O)c4ccc(Cl)cc4)c3)=C(O)[C@]1(CC=C(C)C)C2=O	inactive	inactive	354 (≈ 312 µg/mL)	45.5 (≈ 40 µg/mL)	inactive	–	inactive	44 (≈ 38.7 µg/mL)	inactive	44 (≈ 38.7 µg/mL)	inactive	inactive	inactive	inactive	inactive	inactive	inactive	inactive	> 114	177 (≈ 156 µg/mL)	MIC100 (Staphylococcus aureus [1]): inactive; MIC50 (Pseudomonas aeruginosa): inactive; MIC50 (Pichia kudriavzevii): inactive; MIC100 (Pichia kudriavzevii): inactive; MIC50 (Candida parapsilosis): inactive; MIC50 (Nakaseomyces glabratus): inactive; MIC100 (Cryptococcus neoformans): inactive; MIC50 (Cryptococcus neoformans; ATCC 90012, 24 h): 45.5 µM (≈ 40 µg/mL); MIC100 (Trichophyton tonsurans): inactive; MIC50 (Nannizzia gypsea): inactive; MIC100 (Nannizzia gypsea): inactive
O=C(N[C@H](CO)[C@H](O)c1ccc([N+](=O)[O-])cc1)C(Cl)Cl [CHLORAMPHENICOL]	–	–	4820 (≈ 1560 µg/mL)	77.4 (≈ 25 µg/mL)	–	48.3 (≈ 15.6 µg/mL)	–	–	–	1510 (≈ 487 µg/mL)	–	–	–	–	–	–	–	–	–	6030 (≈ 1950 µg/mL)	MIC (Staphylococcus aureus [1]): 12 µM (≈ 3.89 µg/mL); MIC50 (Salmonella typhimurium; Salmonella enterica, ATCC 14028, 24 h): 15.1 µM (≈ 4.88 µg/mL); MIC (Salmonella typhimurium; Salmonella enterica, ATCC 14028, 24 h, read-out: MIC100): 6.03 µM (≈ 1.95 µg/mL); MIC (Escherichia coli; ATCC 25922, 24 h, read-out: MIC100): 12.1 µM (≈ 3.9 µg/mL); MIC50 (Proteus mirabilis; ATCC 25933, 24 h): 24.1 µM (≈ 7.79 µg/mL); MIC (Proteus mirabilis; ATCC 25933, 24 h, read-out: MIC100): 48.3 µM (≈ 15.6 µg/mL)
